Legend:
[1] = target: K18 tau fragment bearing the P301L mutation (K18PL) (Homo sapiens, UniProt P10636, P618L); assay: Heparin-induced tau K18PL fibrillization assay monitored by thioflavine-T; type: biochemical
[2] = target: tau40-promoted MT-polymerization (tubulin) (Homo sapiens, UniProt P10636); assay: MT-assembly; type: biochemical; conditions: 50 μM compound, 30 μM tubulin, 20 μM tau40
Procedure, shortened: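 Wild-type full-length human tau40 (2N4R) was preincubated with test compound for 120 min at room temperature in RAB (100 mM MES pH 6.9, 1 mM […], 0.5 mM MgSO4). Bovine brain tubulin and GTP were then added. Final concentrations were 30 μM tubulin, 20 μM tau, 50 μM compound and 2 mM GTP, with a DMSO control. Polymerisation was followed at 37 °C by A340 every minute for 45 min.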

[3] = Phase 2 study, 321 patients with mild or moderate AD; cited from earlier work
[4] = Brain and plasma levels 1 h after i.p. administration; type: in vivo; conditions: female, B6C3F1, mouse, brain, ip, 5 mg/kg, Brain level, mice, 5 mg/kg i.p.
Procedure, shortened: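 Two-month-old female B6C3F1 mice, three per compound, given test compound 5 mg/kg i.p. and sampled at 1 h. Brain hemispheres were homogenised in 10 mM ammonium acetate pH 5.7 (1:2 w/v), and plasma was collected on EDTA. Samples were acetonitrile-extracted and quantified by LC-MS/MS (MRM, positive ESI) against spiked brain/plasma standards (4–4000 ng/mL) using a 1/x-weighted linear fit and triplicate injections.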

[5] = Brain and plasma levels after oral administration; type: in vivo; conditions: mice, oral gavage 5 mg/Kg
Procedure, shortened: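 Female B6C3F1 mice, two months old, were dosed with test compound at 5 mg/kg by oral gavage. Brain homogenate (10 mM ammonium acetate pH 5.7, 1:2 w/v) and EDTA plasma were extracted with acetonitrile. Levels were measured by LC-MS/MS with MRM detection, quantified from matrix-matched standard curves (4–4000 ng/mL) by 1/x-weighted linear regression on the mean of triplicate injections.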

K18 tau fragment bearing the P301L mutation (K18PL), sequence (P10636 561-689 P618L): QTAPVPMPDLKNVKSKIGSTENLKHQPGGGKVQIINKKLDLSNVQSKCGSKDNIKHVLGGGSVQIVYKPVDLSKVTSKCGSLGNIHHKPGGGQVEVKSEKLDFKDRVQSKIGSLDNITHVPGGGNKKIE
tau40-promoted MT-polymerization (tubulin), sequence (P10636 1-441 isoform P10636-8): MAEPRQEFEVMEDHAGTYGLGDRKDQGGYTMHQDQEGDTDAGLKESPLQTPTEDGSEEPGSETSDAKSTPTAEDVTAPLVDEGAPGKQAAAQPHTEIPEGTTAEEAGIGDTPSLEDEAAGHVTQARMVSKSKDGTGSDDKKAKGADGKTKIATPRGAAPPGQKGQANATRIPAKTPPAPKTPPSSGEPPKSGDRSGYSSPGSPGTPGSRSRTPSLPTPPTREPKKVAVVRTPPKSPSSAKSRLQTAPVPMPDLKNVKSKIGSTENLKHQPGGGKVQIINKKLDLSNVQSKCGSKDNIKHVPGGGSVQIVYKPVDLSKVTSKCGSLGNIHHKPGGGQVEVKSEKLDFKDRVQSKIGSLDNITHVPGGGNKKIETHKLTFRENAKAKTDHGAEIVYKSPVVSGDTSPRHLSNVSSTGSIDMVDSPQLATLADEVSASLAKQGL

Compound | IC50 [1] | further results
Nc1scc2c(C(=O)O)nn(-c3ccc(Cl)cc3)c(=O)c12 [Compound 11, 5-Amino-3-(4-chlorophenyl)-4-oxo-3,4-dihydrothieno[3,4-d]pyridazine-1-carboxylic acid] | 5.4 ± 2.3 µM | Interference with the normal MT-stabilizing function of tau [2]: did not appear to interfere
CN(C)c1ccc2nc3ccc(=[N+](C)C)cc-3sc2c1 [methylene blue] | – | Cognitive decline compared to placebo [3]: significant reduction in cognitive decline
CC(C)OC(=O)c1nn(-c2ccc(Cl)cc2)c(=O)c2c(N)scc12 [Compound 10, Isopropyl 5-amino-3-(4-chlorophenyl)-4-oxo-3,4-dihydrothieno[3,4-d]pyridazine-1-carboxylate] | 1.6 ± 1.1 µM | Interference with the normal MT-stabilizing function of tau [2]: did not appear to interfere
CC(C)NC(=O)c1nn(-c2ccc(Br)cc2)c(=O)c2c(N)scc12 [Compound 19, 5-Amino-3-(4-bromophenyl)-N-isopropyl-4-oxo-3,4-dihydrothieno[3,4-d]pyridazine-1-carboxamide] | 3.1 ± 0.6 µM | –
CCOC(=O)c1nn(-c2ccc(Cl)cc2)c(=O)c2c(N)scc12 [Compound 8, Ethyl 5-amino-3-(4-chlorophenyl)-4-oxo-3,4-dihydrothieno[3,4-d]pyridazine-1-carboxylate] | 3.8 ± 1.6 µM | Interference with the normal MT-stabilizing function of tau [2]: did not appear to interfere
CC(C)NC(=O)c1nn(-c2ccc(Cl)cc2)c(=O)c2c(N)scc12 [Compound 15, 5-Amino-3-(4-chlorophenyl)-N-isopropyl-4-oxo-3,4-dihydrothieno[3,4-d]pyridazine-1-carboxamide] | 5.9 ± 4.7 µM | concentration at 1 h [4]: > 800 ng/g; Brain concentration after oral administration [5]: significant concentrations
Nc1scc2c(C(=O)NC3CC3)nn(-c3ccc(Cl)cc3)c(=O)c12 [Compound 16, 5-Amino-3-(4-chlorophenyl)-N-cyclopropyl-4-oxo-3,4-dihydrothieno[3,4-d]pyridazine-1-carboxamide] | 8.1 ± 5.7 µM | concentration at 1 h [4]: > 800 ng/g; Brain concentration after oral administration [5]: significant concentrations

Now from value to compound, other results behind:

IC50 [1] | Compound | further results
21.7 ± 16 µM | CNC(=O)c1nn(-c2ccc(Cl)cc2)c(=O)c2c(N)scc12 [Compound 13, 5-Amino-3-(4-chlorophenyl)-N-methyl-4-oxo-3,4-dihydrothieno[3,4-d]pyridazine-1-carboxamide] | –
20.5 ± 13.6 µM | CN(C)C(=O)c1nn(-c2ccc(Cl)cc2)c(=O)c2c(N)scc12 [Compound 17, 5-Amino-3-(4-chlorophenyl)-N,N-dimethyl-4-oxo-3,4-dihydrothieno[3,4-d]pyridazine-1-carboxamide] | –
6.9 ± 3.4 µM | CCNC(=O)c1nn(-c2ccc(Cl)cc2)c(=O)c2c(N)scc12 [Compound 14, 5-Amino-3-(4-chlorophenyl)-N-ethyl-4-oxo-3,4-dihydrothieno[3,4-d]pyridazine-1-carboxamide] | concentration at 1 h [4]: > 800 ng/g
32 ± 4.1 µM | CCN(C)C(=O)c1nn(-c2ccc(Cl)cc2)c(=O)c2c(N)scc12 [Compound 18, 5-Amino-3-(4-chlorophenyl)-N-ethyl-N-methyl-4-oxo-3,4-dihydrothieno[3,4-d]pyridazine-1-carboxamide] | –

Reference: article PMC2872922 (Journal of medicinal chemistry, 2010)
